Values belong to the compound of their own block, whether it stands above or below them.
Experiments:
[1] = Chemical stability of the compound in borate buffered saline assessed as half life of cyclization at pH 5.52; assay type: physicochemical
Method in brief: (§1)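 Lactamization of the amino intermediate in borate-buffered saline, pH range 5–8, 37 °C, ionic strength 0.12 (figure legend gives I = 0.05). Parent loss and formation of parent drug and dihydroquinolone followed by HPLC, validated at 1.1–16.6 µM. Apparent first-order rate constants fitted by nonlinear regression, three determinations per pH; half-lives derived from these constants.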

[2] = Chemical stability of the compound in borate buffered saline assessed as half life of cyclization at pH 6; assay type: physicochemical; method in brief: as §1
[3] = Chemical stability of the compound in borate buffered saline assessed as half life of cyclization at pH 6.28; assay type: physicochemical; method in brief: as §1
[4] = Chemical stability of the compound in borate buffered saline assessed as half life of cyclization at pH 6.4; assay type: physicochemical; method in brief: as §1
[5] = Chemical stability of the compound in borate buffered saline assessed as half life of cyclization at pH 7; assay type: physicochemical; method in brief: as §1
[6] = Chemical stability of the compound in borate buffered saline assessed as half life of cyclization at pH 6.11; assay type: physicochemical; method in brief: as §1
[7] = Chemical stability of the compound in borate buffered saline assessed as half life of cyclization at pH 6.2; assay type: physicochemical; method in brief: as §1
[8] = Chemical stability of the compound in borate buffered saline assessed as half life of cyclization at pH 7.4; assay type: physicochemical; method in brief: as §1
[9] = Secretory transport of the compound through transepithelial human Caco2 model; assay type: ADME, cell-based; conditions: Caco-2
[10] = Dissociation constant, pKa of the compound; assay type: physicochemical

half-life [1]: 10.2 min | half-life [2]: 10.9 min | half-life [3]: 41.2 min | half-life [4]: 60.3 min | half-life [5]: 130 min | half-life [6]: 15.2 min | half-life [7]: 29.5 min | half-life [8]: 632 min
Structure (SMILES): Cc1ccc(-c2cc(C(F)(F)F)nn2-c2ccc(S(=O)(=O)NC(=O)CCc3ccccc3N)cc2)cc1

Papp B→A [9]: 124 nm/s
Structure (SMILES): Cc1ccc(-c2cc(C(F)(F)F)nn2-c2ccc(S(N)(=O)=O)cc2)cc1 [CELECOXIB]

pKa [10]: 4.9
Structure (SMILES): CCC(=O)NS(=O)(=O)c1ccc(-c2c(-c3ccccc3)noc2C)cc1 [PARECOXIB]
